pIC50: −log10 of the molar value. Where two headings read alike, the source gives them in different places.
Assays:
[1] = molecular target: T1, DNA polymerase α (Pol-α) (Homo sapiens, UniProt P09884); test: DNA polymerase inhibition assay, Pol-α; assay type: biochemical
T1 sequence (P09884 1-1462): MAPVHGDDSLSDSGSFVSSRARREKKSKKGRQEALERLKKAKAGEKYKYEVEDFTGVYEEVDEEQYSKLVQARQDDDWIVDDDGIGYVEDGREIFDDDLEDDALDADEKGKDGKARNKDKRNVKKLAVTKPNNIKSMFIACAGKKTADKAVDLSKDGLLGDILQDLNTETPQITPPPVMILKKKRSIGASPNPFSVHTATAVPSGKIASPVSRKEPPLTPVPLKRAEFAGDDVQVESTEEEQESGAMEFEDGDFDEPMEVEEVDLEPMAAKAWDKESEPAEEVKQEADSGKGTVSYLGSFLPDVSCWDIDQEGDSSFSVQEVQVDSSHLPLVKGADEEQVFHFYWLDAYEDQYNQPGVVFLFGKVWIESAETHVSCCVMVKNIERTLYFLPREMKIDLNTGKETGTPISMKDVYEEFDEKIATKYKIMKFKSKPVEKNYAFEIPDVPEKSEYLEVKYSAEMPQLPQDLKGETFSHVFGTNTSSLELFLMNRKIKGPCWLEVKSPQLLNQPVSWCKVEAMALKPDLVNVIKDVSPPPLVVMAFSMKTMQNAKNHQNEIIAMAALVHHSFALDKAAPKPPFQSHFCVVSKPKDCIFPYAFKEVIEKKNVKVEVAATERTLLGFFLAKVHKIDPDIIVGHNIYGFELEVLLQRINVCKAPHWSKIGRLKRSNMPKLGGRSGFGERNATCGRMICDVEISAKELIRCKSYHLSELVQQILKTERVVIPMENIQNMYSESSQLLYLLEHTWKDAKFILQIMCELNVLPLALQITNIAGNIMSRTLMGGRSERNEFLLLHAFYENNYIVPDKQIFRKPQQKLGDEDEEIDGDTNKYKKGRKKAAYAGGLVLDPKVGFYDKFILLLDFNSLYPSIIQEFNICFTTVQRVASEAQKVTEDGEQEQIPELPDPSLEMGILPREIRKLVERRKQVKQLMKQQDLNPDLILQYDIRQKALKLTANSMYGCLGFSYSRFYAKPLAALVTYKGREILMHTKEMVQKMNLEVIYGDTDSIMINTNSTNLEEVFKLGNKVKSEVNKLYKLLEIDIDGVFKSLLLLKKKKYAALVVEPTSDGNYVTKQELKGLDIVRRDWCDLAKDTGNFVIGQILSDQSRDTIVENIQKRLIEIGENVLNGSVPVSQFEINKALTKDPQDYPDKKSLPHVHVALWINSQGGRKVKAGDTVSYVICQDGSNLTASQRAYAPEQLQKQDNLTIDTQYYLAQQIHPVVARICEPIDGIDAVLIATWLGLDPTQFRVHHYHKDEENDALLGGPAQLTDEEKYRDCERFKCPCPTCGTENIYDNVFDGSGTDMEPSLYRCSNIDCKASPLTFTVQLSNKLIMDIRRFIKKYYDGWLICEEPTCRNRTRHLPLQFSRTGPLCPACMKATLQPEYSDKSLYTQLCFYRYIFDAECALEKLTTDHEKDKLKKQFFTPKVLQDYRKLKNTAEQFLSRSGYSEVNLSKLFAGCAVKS

[2] = molecular target: DNA polymerase β (Pol-β) (Homo sapiens, UniProt P06746); test: DNA polymerase inhibition assay, Pol-β; assay type: biochemical; conditions: 1 h, 3H-dTTP incorporation
Method in brief: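 Reactions contained 25 μM each dATP/dCTP/dGTP, 25 nM TTP plus 1 μCi ³H-TTP, 160 nM template/primer, and serially diluted test nucleotide (0–200 μM). Incubation was 1 h at 37°C. DNA was TCA-precipitated, washed and counted; inhibition was taken from reduced incorporation. ddNTPs served as positive control.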

[3] = molecular target: T2, DNA polymerase γ (Pol-γ) (Homo sapiens, UniProt P54098); test: DNA polymerase inhibition assay, Pol-γ; assay type: biochemical; conditions: 1 h, 3H-dTTP incorporation
T2 sequence (P54098 1-1239): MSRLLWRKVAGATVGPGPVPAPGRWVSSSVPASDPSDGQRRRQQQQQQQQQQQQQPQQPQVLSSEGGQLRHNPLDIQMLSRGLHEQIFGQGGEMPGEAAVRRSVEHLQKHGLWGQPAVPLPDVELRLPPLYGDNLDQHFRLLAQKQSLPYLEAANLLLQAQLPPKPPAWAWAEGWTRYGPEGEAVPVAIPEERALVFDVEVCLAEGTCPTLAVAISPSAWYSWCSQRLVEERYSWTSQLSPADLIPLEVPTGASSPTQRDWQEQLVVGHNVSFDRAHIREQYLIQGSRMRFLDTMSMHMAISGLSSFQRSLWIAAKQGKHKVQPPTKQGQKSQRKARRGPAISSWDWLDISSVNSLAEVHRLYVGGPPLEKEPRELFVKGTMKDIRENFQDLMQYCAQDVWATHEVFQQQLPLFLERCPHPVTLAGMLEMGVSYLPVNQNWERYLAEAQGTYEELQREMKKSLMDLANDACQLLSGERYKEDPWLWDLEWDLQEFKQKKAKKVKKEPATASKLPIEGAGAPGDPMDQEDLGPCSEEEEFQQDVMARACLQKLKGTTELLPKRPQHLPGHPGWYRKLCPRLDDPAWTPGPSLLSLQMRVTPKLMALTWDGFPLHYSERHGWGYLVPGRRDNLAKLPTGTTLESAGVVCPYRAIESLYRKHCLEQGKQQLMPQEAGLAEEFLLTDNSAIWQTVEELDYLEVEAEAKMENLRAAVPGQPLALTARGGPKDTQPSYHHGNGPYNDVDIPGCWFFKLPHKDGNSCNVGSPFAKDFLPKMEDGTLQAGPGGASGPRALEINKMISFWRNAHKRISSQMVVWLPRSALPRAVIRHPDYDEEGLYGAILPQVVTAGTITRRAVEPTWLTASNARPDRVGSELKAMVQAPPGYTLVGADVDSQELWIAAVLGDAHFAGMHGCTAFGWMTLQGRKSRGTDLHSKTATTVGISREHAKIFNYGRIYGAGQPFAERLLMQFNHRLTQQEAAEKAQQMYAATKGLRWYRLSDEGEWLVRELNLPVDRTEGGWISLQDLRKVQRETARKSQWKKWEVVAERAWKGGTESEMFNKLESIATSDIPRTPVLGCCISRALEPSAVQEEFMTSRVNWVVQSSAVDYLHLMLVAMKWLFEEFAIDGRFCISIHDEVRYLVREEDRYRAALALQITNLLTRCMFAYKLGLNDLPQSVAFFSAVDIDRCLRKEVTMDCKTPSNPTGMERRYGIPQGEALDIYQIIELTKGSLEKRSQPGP
Method in brief: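 Reactions contained 25 μM each dATP/dCTP/dGTP, 25 nM TTP plus 1 μCi ³H-TTP, 160 nM template/primer, and serially diluted test nucleotide (0–200 μM). Incubation was 1 h at 37°C, stopped with TCA (10% final). DNA was precipitated 40 min at 4°C, washed and scintillation-counted; inhibition was taken from reduced radioactivity.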

[4] = Cytotoxicity, sulforhodamine B assay, HepG2; assay type: cell-based, human; conditions: human, HepG2 cells (liver), day 11, four doses
Method in brief: (§1)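 Cells were grown 1 week in glucose- or galactose-containing medium, then seeded in 96-well plates. iCell cardiomyocytes were seeded on gelatin-coated plates and grown 5 days. Test compounds in 1:1 ethanol:water were added at each media change on days 0, 3, 7 and 10 (four doses), at up to 250 μM. Final ethanol was 2.5% at 250 μM and 1% otherwise. Total protein was read by sulforhodamine B on day 11. CC50 was fitted from triplicates.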

[5] = Cytotoxicity, sulforhodamine B assay, SkMC; assay type: cell-based, human; conditions: human, SkMC cells (muscle), CC50, SkMC, day 11
Method in brief: as §1

[6] = Cytotoxicity, sulforhodamine B assay, Caki-1; assay type: cell-based, human; conditions: human, Caki-1 cells (kidney), day 11
Method in brief: as §1

[7] = Cytotoxicity, sulforhodamine B assay, Molt-4; assay type: cell-based, human; conditions: human, Molt-4 cells (blood), day 11
Method in brief: as §1

[8] = Cytotoxicity, sulforhodamine B assay, COLO 205; assay type: cell-based, human; conditions: human, COLO 205 cells (intestine), day 11
Method in brief: as §1

[9] = Cytotoxicity, sulforhodamine B assay, SNB-78; assay type: cell-based, human; conditions: human, SNB-78 cells (CNS), day 11
Method in brief: as §1

[10] = test system: SNB-78 (CNS); test: Cytotoxicity, sulforhodamine B assay, SNB-78; assay type: cell-based, human; conditions: SNB-78
Method in brief: as §1

[11] = Cytotoxicity, sulforhodamine B assay, iCell cardiomyocytes; assay type: cell-based; conditions: human, iCell cardiomyocytes (heart)
Method in brief: as §1

[12] = Pol-α, 1 h, 3H-dTTP incorporation

O=P(O)(O)OP(=O)(O)OP(=O)(O)OC[C@H]1O[C@@H](n2cnc3c(O)ncnc32)[C@H](F)[C@@H]1O [2′-F-ITP]
pIC50 [1, 12]: < 3.70
IC90 [1, 12]: > 200 µM
pIC50 [2]: < 3.70
IC90 [2]: > 200 µM
pIC50 [3]: < 3.70
IC90 [3]: > 200 µM

C[C@@]1(CO)[C@H](O)CC[C@@]2(C)[C@H]1CC[C@H]1C[C@@H]3C[C@@]12CC[C@]3(O)CO [Aphidicolin, reference compound]
IC90 [1]: 16.5 µM

CC(C)OC(=O)[C@H](C)N[P@](=O)(OC[C@H]1O[C@@H](n2ccc(=O)[nH]c2=O)[C@](C)(F)[C@@H]1O)Oc1ccccc1 [SOF, Sofosbuvir]
CC50 at 11 days ([4]; CC50, HepG2, Galactose media): 97 µM
CC50 at 11 days ([4]; CC50, HepG2, Glucose media): 114 µM
CC50 at 11 days ([5]; Galactose media): > 250 µM
CC50 at 11 days ([5]; Glucose media): > 250 µM
CC50 at 11 days ([6]; CC50, Caki-1, Galactose media): > 250 µM
CC50 at 11 days ([6]; CC50, Caki-1, Glucose media): > 250 µM
CC50 at 11 days ([7]; CC50, Molt-4, Galactose media): > 250 µM
CC50 at 11 days ([7]; CC50, Molt-4, Glucose media): > 250 µM
CC50 at 11 days ([8]; CC50, COLO 205, Galactose media): 123 µM
CC50 at 11 days ([8]; CC50, COLO 205, Glucose media): 155 µM
CC50 at 11 days ([9]; CC50, SNB-78, Galactose media): 120 µM
CC50 at 11 days ([9]; CC50, SNB-78, Glucose media): > 250 µM
decrease of CC50 in galactose compared to glucose media [10]: 2–10 fold
CC50 at 11 days [11]: > 250 µM

dideoxy nucleoside 5′ triphosphates [ddNTP, reference compound]
pIC50 [2]: 7.22
IC90 [2]: 0.65 µM
pIC50 [3]: 6.46
IC90 [3]: 8.65 µM
